Results collected from several papers.
Compare with care: the assays were run in different laboratories.
Target: Tyrosine-protein kinase CSK (CSK, Homo sapiens, UniProt P41240)

| assay | conditions | measurement | result | Compound |
| --- | --- | --- | --- | --- |
| binding, competition with immobilised ligand | 1 µM | remaining binding | 62% | CN1CCN(C(=O)c2ccc(NC(=O)Nc3ccc(N(C)c4ccnc(Nc5ccc(CS(C)(=O)=O)cc5)n4)cc3)cc2)CC1 |
| binding, competition with immobilised ligand | 0.5 µM | remaining binding | 94% | CCCCC(=O)Nc1ccc(-c2ccc3ncn(CCC)c(=O)c3c2)cn1 |
| enzyme activity, inhibitor | 1 µM | inhibition | 32% | CC#CC(=O)N1CCC[C@H]1c1nc(-c2ccc(C(=O)Nc3ccccn3)cc2)c2c(N)nccn12 |
| cell-free assay | 1 µM | remaining signal | 119% | COc1ccc2oc(-c3ccc4nc(N)oc4c3)c/c(=N\c3ccccc3NC(=O)CCN)c2c1 |
| enzyme activity, inhibitor | 0.1 µM, lysate | inhibition | 2.59% | Cc1cc(O)c(-c2ccc([C@@H](C)CN(C)C)cc2)c2c1[nH]c(=O)c1sccc12 |
| enzyme activity, inhibitor | 0.2 µM | inhibition | 14% | C#Cc1cc(-c2cc(Nc3nc(N[C@@H](C)c4ccc(F)cn4)ncc3Cl)n[nH]2)ccc1C=O |
| enzyme activity, inhibitor | 1 µM | inhibition | 0% | CO[C@@H]1[C@H](N(C)C(=O)c2ccccc2)C[C@H]2O[C@]1(C)n1c3ccccc3c3c4c(c5c6ccccc6n2c5c31)C(=O)NC4 |
| cell-free assay | 0.1 µM | remaining signal | 88% | C1=C/COCc2cc(ccc2OCCN2CCCC2)Nc2nccc(n2)-c2cccc(c2)COC/1 |
| binding, competition with immobilised ligand | 1 µM | remaining binding | 95% | Cc1ccc(NC(=O)c2ccnc(C(F)(F)F)c2)cc1-c1cc(OCCO)nc(N2CCOCC2)c1 |
